The text below walks through data of PMC5010991 (Molecular cancer therapeutics, 2016).

Test [1] deals with T98G cells. The test is described as follows: Cell number using WST-1. In kind it is cell-based, human. The note with it: for reduction of cell number: T98G, 10 µM, WST-1. The method, boiled down:
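T98G cells (ATCC, STR-authenticated, under 6 months in culture) grown in DMEM or RPMI with 10% FBS, 100 U/mL penicillin and 100 µg/mL streptomycin at 37°C, 5% CO2. Cells exposed to test compound at 10 µM, with nocodazole or paclitaxel (10 µM each) run in parallel. Cell number followed over 72 hrs by WST-1 per kit protocol. Mean ± SEM of at least 3 independent experiments.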

The subject of the next test is bovine brain tubulin. The test is described as follows: Cell-free MT assembly assay with purified tubulin. In kind it is biochemical.
Test [2] deals with T98G cells. Briefly: Live cell imaging of EB3-GFP on assembling MTs. In kind it is cell-based, human. The note with it: nocodazole 1 µM, by 15 min. The method, boiled down:
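T98G cells transfected with EB3-GFP and RFP-CenpB to mark growing MT plus ends and centromeres. Treated with test compound (0.5 or 3 µM) or nocodazole (1 µM). Movies of 30 sec at 500 ms intervals were taken on a deconvolution microscope starting 10 min after drug addition. Images were deconvolved, and MT assembly rates were tracked in interphase cells.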

In test [3] the test system is MDA-MB-231 breast cancer cells. Briefly: Viability of positive-control breast cancer cells. Type of test: cell-based. The note with it: MDA-MB-231, by 72 hrs.

As for `COC(=O)Nc1nc2ccc(C(=O)c3cccs3)cc2[nH]1` [nocodazole], the “reduction of cell number” value in the test on T98G cells [1] (12 hrs) was 10–15%; in the test with T98G cells [1] (72 hrs), 34%. Besides, in the test on bovine brain tubulin, the “level of free tubulin” value is “triggered an increase the free tubulin”. Besides, the “assembling MTs in live cells” value in the test on T98G cells [2] is listed as “abolished all assembling MTs”.

For the compound `CC(=O)O[C@H]1C(=O)[C@@]2(C)[C@H]([C@H](OC(=O)c3ccccc3)[C@]3(O)C[C@H](OC(=O)[C@H](O)[C@@H](NC(=O)c4ccccc4)c4ccccc4)C(C)=C1C3(C)C)[C@]1(OC(C)=O)CO[C@@H]1C[C@@H]2O` [paclitaxel], the “reduction of cell number” value was 10–15% with T98G cells [1] (12 hrs) and “inactive” in the test with T98G cells [1] (72 hrs). The “level of free tubulin” value in the test with bovine brain tubulin is “decrease in free tubulin levels”. In addition, in test [3], the viability entry is listed as “reduced the viability”.

On to Z-DEVD-FMK, for which the “effect of caspase-3 inhibition on the antineoplastic action of ST-11” value with T98G cells [1] (Z-DEVD-FMK 10 µM, 15 min preincubation, ST-11 10 µM) is reported as “blocked the antineoplastic action of ST-11”.
